{"source": "ChEMBL document CHEMBL4020828", "about": "“Design and Syntheses of Highly Potent Teixobactin Analogues against Staphylococcus aureus, Methicillin-Resistant Staphylococcus aureus (MRSA), and Vancomycin-Resistant Enterococci (VRE) in Vitro and in Vivo” (J Med Chem, 2018)", "format_in_all_cases": "functional", "key": {"[1]": {"tested_on": "Staphylococcus epidermidis", "assay": "Antibacterial activity against Staphylococcus epidermidis"}, "Staphylococcus aureus [2]": {"tested_on": "Staphylococcus aureus", "assay": "Antibacterial activity against methicillin-resistant Staphylococcus aureus"}, "Staphylococcus aureus [3]": {"tested_on": "Staphylococcus aureus", "assay": "Antibacterial activity against methicillin-resistant Staphylococcus aureus after 24 hrs"}, "Staphylococcus aureus [4]": {"tested_on": "Staphylococcus aureus", "assay": "Antibacterial activity against methicillin-sensitive Staphylococcus aureus after 24 hrs"}, "Staphylococcus aureus [5]": {"tested_on": "Staphylococcus aureus", "assay": "Antibacterial activity against methicillin-sensitive Staphylococcus aureus"}, "Staphylococcus aureus [6]": {"tested_on": "Staphylococcus aureus", "assay": "Antibacterial activity against methicillin-resistant Staphylococcus aureus USA300"}, "Staphylococcus aureus [7]": {"tested_on": "Staphylococcus aureus", "assay": "Antibacterial activity against methicillin-resistant Staphylococcus aureus isolate 42412 after 24 hrs", "details": "isolate 42412, 24 h"}, "Enterococcus faecalis [8]": {"tested_on": "Enterococcus faecalis", "assay": "Antibacterial activity against vancomycin-resistant Enterococcus faecalis ATCC 700802 after 24 hrs", "details": "ATCC 700802, 24 h"}, "Staphylococcus aureus [9]": {"tested_on": "Staphylococcus aureus", "assay": "Antibacterial activity against methicillin-resistant Staphylococcus aureus ATCC 700699 after 24 hrs", "details": "ATCC 700699, 24 h"}, "Staphylococcus aureus [10]": {"tested_on": "Staphylococcus aureus", "assay": "Antibacterial activity against methicillin-resistant Staphylococcus aureus isolate 21455 after 24 hrs", "details": "isolate 21455, 24 h"}, "Staphylococcus aureus [11]": {"tested_on": "Staphylococcus aureus", "assay": "Antibacterial activity against methicillin-resistant Staphylococcus aureus ATCC 33591 after 24 hrs", "details": "ATCC 33591, 24 h"}, "Enterococcus faecalis [12]": {"tested_on": "Enterococcus faecalis", "assay": "Antibacterial activity against vancomycin-resistant Enterococcus faecalis ATCC 29212 after 24 hrs", "details": "ATCC 29212, 24 h"}, "Staphylococcus aureus [13]": {"tested_on": "Staphylococcus aureus", "assay": "(§1) Antibacterial activity against Staphylococcus aureus ATCC 29213 infected in C57BL6 mouse cornea assessed as mean corneal thickness at 0.3% administered tropically 2 times on day 1, 4 times on day 2 and 2 times on day 3 starting from 6 hrs post infection measured 48 hrs post last dose by AS-OCT method (reference value: 186.2 +/- 17.5 micrometer)", "summary_of_the_method": "(§2)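 Mouse corneal epithelium scratched with a scalpel, then infected with 15 µl of 6×10⁶ CFU/ml S. aureus ATCC 29213. From 6 h p.i., 15 µl of PBS vehicle, 0.3% w/v peptide in PBS or 0.3% moxifloxacin was applied, 8 doses total. Outcomes were slit-lamp examination, AS-OCT corneal thickness and CFU counts of harvested corneas (mean log₁₀ CFU/tissue ± SEM).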"}, "Staphylococcus aureus [14]": {"tested_on": "Staphylococcus aureus", "assay": "as §1, with “decrease in conjunctival chemosis” for “mean corneal thickness”, “slit-lamp photography” for “AS-OCT method (reference value: 186.2 +/- 17.5 micrometer)”", "summary_of_the_method": "as §2"}, "Staphylococcus aureus [15]": {"tested_on": "Staphylococcus aureus", "assay": "as §1, with “decrease in” for “mean”, “infiltrates” for “thickness”, “slit-lamp photography” for “AS-OCT method (reference value: 186.2 +/- 17.5 micrometer)”", "summary_of_the_method": "as §2"}, "Staphylococcus aureus [16]": {"tested_on": "Staphylococcus aureus", "assay": "Antibacterial activity against Staphylococcus aureus ATCC 29213 infected in C57BL6 mouse cornea assessed as decrease in log bacterial load/tissue at 0.3% administered tropically 2 times on day 1, 4 times on day 2 and 2 times on day 3 starting from 6 hrs post infection measured 48 hrs post last dose", "summary_of_the_method": "as §2"}, "Staphylococcus aureus [17]": {"tested_on": "Staphylococcus aureus", "assay": "as §1, with “24” for “48”, “151.7” for “186.2”, “12.7” for “17.5”", "summary_of_the_method": "as §2"}}, "note": "The source made the active and inactive calls. No cut-off for these calls is given here."}
{"smiles": "CC[C@@H](C)[C@@H](NC(=O)[C@@H](CCC(N)=O)NC(=O)[C@H](CO)NC(=O)[C@@H](NC(=O)[C@@H](Cc1ccccc1)NC)[C@@H](C)CC)C(=O)N[C@H](C(=O)N[C@@H](CO)C(=O)N[C@H]1C(=O)N[C@@H](C)C(=O)N[C@@H](CCCCN)C(=O)N[C@@H]([C@@H](C)CC)C(=O)O[C@H]1C)[C@@H](C)CC", "values": [{"measurement": "MIC", "setting": "[1]", "value": "0.5 to 1", "unit": "µg/mL"}, {"measurement": "MIC", "setting": "Staphylococcus aureus [2]", "value": 1, "unit": "µg/mL"}]}
{"smiles": "CCC(C)[C@@H]1NC(=O)[C@H](C)NC(=O)[C@H](NC(=O)[C@H](CO)NC(=O)[C@@H](NC(=O)[C@H](NC(=O)[C@@H](CCC(N)=O)NC(=O)[C@H](CO)NC(=O)[C@@H](NC(=O)[C@@H](Cc2ccccc2)NC)[C@@H](C)CC)[C@H](C)CC)[C@@H](C)CC)[C@H](C)OC(=O)[C@H]([C@@H](C)CC)NC1=O", "note": "(some centres undefined)", "values": [{"measurement": "MIC", "setting": "Staphylococcus aureus [3]", "value": 0.25, "unit": "µg/mL"}, {"measurement": "MIC", "setting": "Staphylococcus aureus [4]", "value": 0.063, "unit": "µg/mL"}]}
{"smiles": "CC[C@@H](C)[C@@H](NC(=O)[C@@H](CCC(N)=O)NC(=O)[C@H](CO)NC(=O)[C@@H](NC(=O)[C@@H](Cc1ccccc1)NC)[C@@H](C)CC)C(=O)N[C@H](C(=O)N[C@@H](CO)C(=O)N[C@H]1C(=O)N[C@@H](C)C(=O)N[C@@H](CCCCNC(=N)N)C(=O)N[C@@H]([C@@H](C)CC)C(=O)O[C@H]1C)[C@@H](C)CC", "values": [{"measurement": "MIC", "setting": "Staphylococcus aureus [5]", "value": 1, "unit": "µg/mL"}, {"measurement": "MIC", "setting": "[1]", "value": 1, "unit": "µg/mL"}, {"measurement": "MIC", "setting": "Staphylococcus aureus [6]", "value": 2, "unit": "µg/mL"}]}
{"smiles": "CC[C@@H](C)[C@@H](NC(=O)[C@@H](CCC(N)=O)NC(=O)[C@H](CO)NC(=O)[C@@H](NC(=O)[C@@H](Cc1ccccc1)NC)[C@@H](C)CC)C(=O)N[C@H](C(=O)N[C@@H](CO)C(=O)N[C@H]1C(=O)N[C@@H](C)C(=O)N[C@@H](CCCNC(=N)N)C(=O)N[C@@H]([C@@H](C)CC)C(=O)O[C@H]1C)[C@@H](C)CC", "values": [{"measurement": "MIC", "setting": "Staphylococcus aureus [5]", "value": 2, "unit": "µg/mL"}, {"measurement": "MIC", "setting": "Staphylococcus aureus [2]", "value": 2, "unit": "µg/mL"}]}
{"smiles": "CC[C@@H](C)[C@@H](NC(=O)[C@@H](CCC(N)=O)NC(=O)[C@H](CO)NC(=O)[C@@H](NC(=O)[C@@H](Cc1ccccc1)NC)[C@@H](C)CC)C(=O)N[C@H](C(=O)N[C@@H](CO)C(=O)N[C@H]1C(=O)N[C@@H](C)C(=O)N[C@@H](C(C)C)C(=O)N[C@@H]([C@@H](C)CC)C(=O)O[C@H]1C)[C@@H](C)CC", "values": [{"measurement": "MIC", "setting": "Staphylococcus aureus [3]", "value": 0.5, "unit": "µg/mL"}, {"measurement": "MIC", "setting": "Staphylococcus aureus [4]", "value": 0.25, "unit": "µg/mL"}]}
{"smiles": "CC[C@@H](C)[C@@H](NC(=O)[C@@H](CCC(N)=O)NC(=O)[C@H](CO)NC(=O)[C@@H](NC(=O)[C@@H](Cc1ccccc1)NC)[C@@H](C)CC)C(=O)N[C@H](C(=O)N[C@@H](CO)C(=O)N[C@H]1C(=O)N[C@@H](C)C(=O)N[C@@H](CC(C)C)C(=O)N[C@@H]([C@@H](C)CC)C(=O)O[C@H]1C)[C@@H](C)CC", "values": [{"measurement": "MIC", "setting": "Staphylococcus aureus [7]", "value": "< 0.0625", "unit": "µg/mL"}, {"measurement": "MIC", "setting": "Enterococcus faecalis [8]", "value": 0.25, "unit": "µg/mL"}, {"measurement": "MIC", "setting": "Staphylococcus aureus [9]", "value": 0.25, "unit": "µg/mL"}, {"measurement": "MIC", "setting": "Staphylococcus aureus [3]", "value": 0.25, "unit": "µg/mL"}, {"measurement": "MIC", "setting": "Staphylococcus aureus [10]", "value": "< 0.0625", "unit": "µg/mL"}, {"measurement": "MIC", "setting": "Staphylococcus aureus [11]", "value": 0.25, "unit": "µg/mL"}, {"measurement": "MIC", "setting": "Enterococcus faecalis [12]", "value": 0.25, "unit": "µg/mL"}, {"measurement": "MIC", "setting": "Staphylococcus aureus [4]", "value": 0.063, "unit": "µg/mL"}]}
{"smiles": "COc1c(N2C[C@@H]3CCCN[C@@H]3C2)c(F)cc2c(=O)c(C(=O)O)cn(C3CC3)c12", "note": "[MOXIFLOXACIN]", "values": [{"measurement": "Activity", "setting": "Staphylococcus aureus [13]", "value": 140.3, "unit": "um"}, {"measurement": "Activity", "setting": "Staphylococcus aureus [14]", "value": "Active"}, {"measurement": "Activity", "setting": "Staphylococcus aureus [15]", "value": "Active"}, {"measurement": "Activity", "setting": "Staphylococcus aureus [16]", "value": 3.7, "unit": "log10CFU"}, {"measurement": "Activity", "setting": "Staphylococcus aureus [17]", "value": 124.2, "unit": "um"}]}
